# Results: ChEMBL document CHEMBL1765023, “Acetyl analogs of combretastatin A-4: synthesis and biological studies” (Bioorg Med Chem, 2011)
# What was measured:
# [1] = test system: UO-31; assay: Growth inhibition of human UO31 cells after 48 hrs by sulforhodamine B assay; format: functional; settings: UO-31, 48 h
# Procedure, shortened: (§1)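 Tested in the NCI 60 human cancer cell line panel. Cells were exposed continuously for 48 h and proliferation was read by sulforhodamine B staining. GI50 (concentration for 50% growth inhibition), TGI (total growth inhibition) and LC50 were taken from dose–response curves.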
# [2] = test system: CAKI-1; assay: Growth inhibition of human Caki1 cells after 48 hrs by sulforhodamine B assay; format: functional; settings: CAKI-1, 48 h
# Procedure, shortened: (§2)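 NCI 60 human cancer cell line screen run at the National Cancer Institute. Cells had 48 h continuous exposure, and proliferation was read by sulforhodamine B staining. GI50 (50% growth inhibition) was taken from dose–response curves.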
# [3] = test system: A498; assay: Growth inhibition of human A498 cells after 48 hrs by sulforhodamine B assay; format: functional; settings: A498, 48 h; procedure, shortened: as §2
# [4] = Growth inhibition of human […] cells after 48 hrs by sulforhodamine B assay; format: functional; procedure, shortened: as §2
# [5] = test system: CCRF-CEM; assay: Growth inhibition of human CCRF-CEM cells after 48 hrs by sulforhodamine B assay; format: functional; procedure, shortened: as §2
# [6] = test system: OVCAR-5; assay: Growth inhibition of human OVCAR5 cells after 48 hrs by sulforhodamine B assay; format: functional; settings: OVCAR-5, 48 h; procedure, shortened: as §2
# [7] = test system: SF-539; assay: Growth inhibition of human SF539 cells after 48 hrs by sulforhodamine B assay; format: functional; settings: SF-539, 48 h; procedure, shortened: as §2
# [8] = test system: Mus musculus; assay: Toxicity in DBA2 mouse assessed as change in white blood count at 75 mg/kg, ip QD administered on alternate days for 17 days measured on day 23 relative to control; format: organism-based; parameters: dose 75 mg/kg, route intraperitoneal; settings: in vivo, 408 h
# Procedure, shortened: (§3)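 Healthy female DBA2 mice, 5–7 weeks old, five per group, received 75 mg/kg ip on days 1, 5, 9, 13 and 17. Vehicle was PET (PEG400/ethanol/Tween 80, 6:3:1), 5% glucose and DMSO, with final ethanol 15% and DMSO 10%. Controls received 100 µL vehicle. Body weight was measured every other day. At sacrifice on day 23, blood counts (hematocrit, WBC, granulocytes, platelets) and liver, kidney and spleen appearance and weight were assessed.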
# [9] = test system: Mus musculus; assay: Toxicity in DBA2 mouse assessed as change in color, weight and size in kidney at 75 mg/kg, ip QD administered on alternate days for 17 days measured on day 23 relative to control; format: organism-based; parameters: dose 75 mg/kg, route intraperitoneal; settings: in vivo, 408 h; procedure, shortened: as §3
# [10] = test system: SK-MEL-28; assay: Growth inhibition of human SK-MEL-28 cells after 48 hrs by sulforhodamine B assay; format: functional; settings: SK-MEL-28, 48 h; procedure, shortened: as §2
# [11] = test system: HT-29; assay: Growth inhibition of human HT-29 cells after 48 hrs by sulforhodamine B assay; format: functional; settings: HT-29, 48 h; procedure, shortened: as §2
# [12] = test system: MDA-MB-468; assay: Growth inhibition of human MDA-MB-468 cells after 48 hrs by sulforhodamine B assay; format: functional; settings: MDA-MB-468, 48 h; procedure, shortened: as §2
# [13] = test system: SF-268; assay: Growth inhibition of human SF268 cells after 48 hrs by sulforhodamine B assay; format: functional; settings: SF-268, 48 h; procedure, shortened: as §2
# [14] = test system: MOLT-4; assay: Growth inhibition of human MOLT4 cells after 48 hrs by sulforhodamine B assay; format: functional; settings: MOLT-4, 48 h; procedure, shortened: as §2
# [15] = test system: L1210; assay: Cytotoxicity against mouse L1210 cells by MTT assay; format: functional, cell-based
# [16] = test system: OVCAR-4; assay: Growth inhibition of human OVCAR4 cells after 48 hrs by sulforhodamine B assay; format: functional; settings: OVCAR-4, 48 h; procedure, shortened: as §2
# [17] = test system: COLO 205; assay: Growth inhibition of human COLO205 cells after 48 hrs by sulforhodamine B assay; format: functional; settings: COLO 205, 48 h; procedure, shortened: as §2
# [18] = test system: EKVX; assay: Growth inhibition of human EKVX cells after 48 hrs by sulforhodamine B assay; format: functional; procedure, shortened: as §2
# [19] = test system: SW-620; assay: Growth inhibition of human SW620 cells after 48 hrs by sulforhodamine B assay; format: functional; settings: SW-620, 48 h; procedure, shortened: as §1
# [20] = test system: TK-10; assay: Growth inhibition of human TK10 cells after 48 hrs by sulforhodamine B assay; format: functional; settings: TK-10, 48 h; procedure, shortened: as §1
# [21] = test system: OVCAR-8; assay: Growth inhibition of human OVCAR8 cells after 48 hrs by sulforhodamine B assay; format: functional; settings: OVCAR-8, 48 h; procedure, shortened: as §2
# [22] = test system: ACHN; assay: Growth inhibition of human ACHN cells after 48 hrs by sulforhodamine B assay; format: functional; procedure, shortened: as §2
# [23] = Growth inhibition of human Hs 578T cells after 48 hrs by sulforhodamine B assay; format: functional; procedure, shortened: as §2
# [24] = test system: SK-OV-3; assay: Growth inhibition of human SKOV3 cells after 48 hrs by sulforhodamine B assay; format: functional; settings: SK-OV-3, 48 h; procedure, shortened: as §1
# [25] = test system: MDA-MB-231; assay: Growth inhibition of human MDA-MB-231 cells after 48 hrs by sulforhodamine B assay; format: functional; settings: MDA-MB-231, 48 h; procedure, shortened: as §2
# [26] = test system: K562; assay: Growth inhibition of human K562 cells after 48 hrs by sulforhodamine B assay; format: functional; settings: K562, 48 h; procedure, shortened: as §2
# [27] = test system: BT-549; assay: Growth inhibition of human BT549 cells after 48 hrs by sulforhodamine B assay; format: functional; settings: BT-549, 48 h; procedure, shortened: as §2
# [28] = test system: SK-MEL-5; assay: Growth inhibition of human SK-MEL-5 cells after 48 hrs by sulforhodamine B assay; format: functional; settings: SK-MEL-5, 48 h; procedure, shortened: as §2
# [29] = test system: B16; assay: Cytotoxicity against mouse B16 cells by MTT assay; format: functional, cell-based
# [30] = Induction of microtubule depolymerization in […] cells for 18 hrs by indirect immunofluorescence microscopic analysis; format: cell-based
# Procedure, shortened: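 Uses A-10 cells, a non-transformed line that arrests in interphase under microtubule-targeting agents. Cells were treated for 18 h and interphase microtubules were visualized by indirect immunofluorescence microscopy, with vehicle-treated controls. Depolymerization was screened at concentrations below 30 µM. For EC50, a range of concentrations was tested, and EC50 is the concentration causing 50% loss of cellular microtubules by microscopy.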
# [31] = test system: SN12C; assay: Growth inhibition of human SN12C cells after 48 hrs by sulforhodamine B assay; format: functional; procedure, shortened: as §1
# [32] = test system: OVCAR-3; assay: Growth inhibition of human OVCAR3 cells after 48 hrs by sulforhodamine B assay; format: functional; settings: OVCAR-3, 48 h; procedure, shortened: as §2
# [33] = test system: UACC-62; assay: Growth inhibition of human UACC62 cells after 48 hrs by sulforhodamine B assay; format: functional; settings: UACC-62, 48 h; procedure, shortened: as §1
# [34] = test system: Mus musculus; assay: Toxicity in DBA2 mouse assessed as change in platelet count at 75 mg/kg, ip QD administered on alternate days for 17 days measured on day 23 relative to control; format: organism-based; parameters: dose 75 mg/kg, route intraperitoneal; settings: in vivo, 408 h; procedure, shortened: as §3
smiles,measurement,setting,value
COc1ccc(/C=C(/C(C)=O)c2cc(OC)c(OC)c(OC)c2)cc1O,GI50,[1],575 nM
same,TGI,[1]; read-out: pTGI,> 100000 nM
same,GI50,[2],186 nM
same,TGI,[2]; read-out: pTGI (converted),19500 nM
same,GI50,[3],67.6 nM
same,TGI,[3]; read-out: pTGI (converted),550 nM
same,GI50,[4],661 nM
same,TGI,[4]; read-out: pTGI,> 100000 nM
same,GI50,[5],398 nM
same,TGI,[5]; read-out: pTGI,> 100000 nM
same,GI50,[6],4270 nM
same,TGI,[6]; read-out: pTGI,> 100000 nM
same,GI50,[7],302 nM
same,TGI,[7]; read-out: pTGI,> 100000 nM
same,Activity,[8],Non-toxic
same,Activity,[9],Non-toxic
same,GI50,[10],100000 nM
same,TGI,[10]; read-out: pTGI,> 100000 nM
same,GI50,[11],3630 nM
same,TGI,[11]; read-out: pTGI (converted),15500 nM
same,GI50,[12],170 nM
same,TGI,[12]; read-out: pTGI (converted),550 nM
same,GI50,[13],363 nM
same,TGI,[13]; read-out: pTGI (converted),16600 nM
same,GI50,[14],316 nM
same,TGI,[14]; read-out: pTGI,> 100000 nM
same,IC50,[15],450 nM
same,GI50,[16],933 nM
same,TGI,[16]; read-out: pTGI,> 100000 nM
same,GI50,[17],10700 nM
same,TGI,[17]; read-out: pTGI (converted),37200 nM
same,GI50,[18],5250 nM
same,TGI,[18]; read-out: pTGI,> 100000 nM
same,GI50,[19],91.2 nM
same,TGI,[19]; read-out: pTGI (converted),53700 nM
same,GI50,[20],18200 nM
same,TGI,[20]; read-out: pTGI,> 100000 nM
same,GI50,[21],372 nM
same,TGI,[21]; read-out: pTGI,> 100000 nM
same,GI50,[22],1230 nM
same,TGI,[22]; read-out: pTGI,> 100000 nM
same,GI50,[23],89.1 nM
same,TGI,[23]; read-out: pTGI (converted),74100 nM
same,GI50,[24],417 nM
same,TGI,[24]; read-out: pTGI,> 100000 nM
same,GI50,[25],575 nM
same,TGI,[25]; read-out: pTGI,> 100000 nM
same,GI50,[26],40.7 nM
same,TGI,[26]; read-out: pTGI,> 100000 nM
same,GI50,[27],427 nM
same,TGI,[27]; read-out: pTGI (converted),14100 nM
same,GI50,[28],132 nM
same,TGI,[28]; read-out: pTGI (converted),3090 nM
same,IC50,[29],3500 nM
same,EC50,[30],1800 nM
same,GI50,[31],776 nM
same,TGI,[31]; read-out: pTGI,> 100000 nM
same,GI50,[32],95.5 nM
same,TGI,[32]; read-out: pTGI (converted),355 nM
same,GI50,[33],151 nM
same,TGI,[33]; read-out: pTGI,> 100000 nM
same,Activity,[34],Non-toxic
